In ChEMBL document CHEMBL1821590, “Novel dihydropyrimidines and its pyrazole derivatives: synthesis and pharmacological screening” (Eur J Med Chem, 2011):
In brackets after ≈: the same amount, converted by molar mass.

Experiments:
Assay type in all cases: functional
[1] = Antioxidant activity assessed as nitric oxide radical scavenging activity after 150 mins
Summary of the method: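 10 mM sodium nitroprusside (4 mL), PBS pH 7.4 (1 mL) and sample or ascorbic acid in DMSO (1 mL, 12.5–100 µg/mL), incubated 150 min at 25 °C. Nitrite detected with sulphanilic acid (5 min) then naphthylethylenediamine (30 min, diffused light). Read at […]. Triplicate. % inhibition = [1 − (Vt/Vc)] × 100. IC50 derived from it.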

[2] = Antioxidant activity assessed as hydrogen peroxide scavenging activity after 10 mins
Summary of the method: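 H2O2 (20 mM) in PBS pH 7.4. 1 mL of sample or ascorbic acid in methanol (12.5–100 µg/mL) added to 2 mL H2O2 solution. A230 read after 10 min. % inhibition = [1 − (Vt/Vc)] × 100. Triplicate, averaged. IC50 derived from % inhibition across concentrations.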

[3] = Antioxidant activity assessed as inhibition of lipid peroxidation using egg lecithin liposomes incubated for 1 hr
Summary of the method: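 Egg lecithin (3 mg/mL, phosphate buffer pH 7.4) sonicated 10 min to form liposomes. Sample or ascorbic acid (12.5–100 µg/mL) added. Peroxidation induced with FeCl3 and L-ascorbic acid, 1 h at 37 °C. Stopped with HCl/TCA/TBA/BHA, boiled 15 min, centrifuged, supernatant read at 532 nm. Triplicate. % inhibition vs control. IC50 derived.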

[4] = Antioxidant activity assessed as potassium ferricyanide ion reducing power after 20 mins
Summary of the method: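 Oyaizu method. Samples or ascorbic acid in DMF (12.5–100 µg/mL) mixed with 0.2 M phosphate buffer pH 6.6 and 1% potassium ferricyanide, 20 min at 50 °C. 10% TCA added, centrifuged. Supernatant mixed with water and 0.1% FeCl3, read at 700 nm. % = [(Vt/Vc) − 1] × 100. IC50 derived.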

[5] = Antiinflammatory activity assessed as inhibition of albumin denaturation at 100 ug/ml by UV-visible spectrophotometry
Summary of the method: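 Compounds dissolved in minimal DMF, diluted in PBS pH 7.4 (final DMF <2.5%). 1 mL test solution (100 µg/mL) plus 1 mL 1% albumin in PBS, 15 min at 27 ± 1 °C, then heated 10 min at 60 ± 1 °C. After cooling, turbidity read at 660 nm. % inhibition = [(Vt/Vc) − 1] × 100 against a no-drug control. Triplicate, averaged. Diclofenac standard.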

Metaphire posthuma [6] = assay: Anthelmintic activity against Pheretima posthuma assessed as time taken for complete parasite paralysis at 0.1% w/v
Summary of the method: (§1)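 Earthworms (Pheretima posthuma) exposed to test solutions at 0.1, 0.2 and 0.5% w/v; time in minutes to complete paralysis (worms motionless) recorded. Albendazole as standard. Mean of three determinations ± S.D.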

Metaphire posthuma [7] = assay: Anthelmintic activity against Pheretima posthuma assessed as time taken for complete parasite paralysis at 0.2% w/v; summary of the method: as §1
Metaphire posthuma [8] = assay: Anthelmintic activity against Pheretima posthuma assessed as time taken for complete parasite paralysis at 0.5% w/v; summary of the method: as §1
Metaphire posthuma [9] = assay: Anthelmintic activity against Pheretima posthuma assessed as time taken for parasite death at 0.1% w/v
Summary of the method: (§2)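 Earthworms (Pheretima posthuma, spelled Perituma posthuma in text) exposed to test compounds at 0.1, 0.2 and 0.5% w/v. Albendazole served as standard, with an untreated control. Paralysis was recorded as the time until worms became motionless, then time to death was recorded, in minutes. Each value is the mean of three determinations with S.D.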

Metaphire posthuma [10] = assay: Anthelmintic activity against Pheretima posthuma assessed as time taken for parasite death at 0.2% w/v; summary of the method: as §2
Metaphire posthuma [11] = assay: Anthelmintic activity against Pheretima posthuma assessed as time taken for parasite death at 0.5% w/v; summary of the method: as §2
Escherichia coli [12] = assay: Antimicrobial activity against Escherichia coli at 25 ug/ml by agar plate diffusion technique; details: read-out: IZ
Summary of the method: (§3)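 Agar plate diffusion against E. coli, P. aeruginosa, S. aureus and B. subtilis, with compounds at 25, 50 and 100 µg/mL. Streptomycin as standard.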

Escherichia coli [13] = assay: Antimicrobial activity against Escherichia coli at 50 ug/ml by agar plate diffusion technique; details: read-out: IZ; summary of the method: as §3
Escherichia coli [14] = assay: Antimicrobial activity against Escherichia coli at 100 ug/ml by agar plate diffusion technique; details: read-out: IZ; summary of the method: as §3
Pseudomonas aeruginosa [15] = assay: Antimicrobial activity against Pseudomonas aeruginosa at 25 ug/ml by agar plate diffusion technique; details: read-out: IZ; summary of the method: as §3
Pseudomonas aeruginosa [16] = assay: Antimicrobial activity against Pseudomonas aeruginosa at 50 ug/ml by agar plate diffusion technique; details: read-out: IZ; summary of the method: as §3
Pseudomonas aeruginosa [17] = assay: Antimicrobial activity against Pseudomonas aeruginosa at 100 ug/ml by agar plate diffusion technique; details: read-out: IZ; summary of the method: as §3
Bacillus subtilis [18] = assay: Antimicrobial activity against Bacillus subtilis at 25 ug/ml by agar plate diffusion technique; details: read-out: IZ; summary of the method: as §3
Bacillus subtilis [19] = assay: Antimicrobial activity against Bacillus subtilis at 50 ug/ml by agar plate diffusion technique; details: read-out: IZ; summary of the method: as §3
Bacillus subtilis [20] = assay: Antimicrobial activity against Bacillus subtilis at 100 ug/ml by agar plate diffusion technique; details: read-out: IZ; summary of the method: as §3
Staphylococcus aureus [21] = assay: Antimicrobial activity against Staphylococcus aureus at 25 ug/ml by agar plate diffusion technique; details: read-out: IZ; summary of the method: as §3
Staphylococcus aureus [22] = assay: Antimicrobial activity against Staphylococcus aureus at 50 ug/ml by agar plate diffusion technique; details: read-out: IZ; summary of the method: as §3
Staphylococcus aureus [23] = assay: Antimicrobial activity against Staphylococcus aureus at 100 ug/ml by agar plate diffusion technique; details: read-out: IZ; summary of the method: as §3
Candida albicans [24] = assay: Antimicrobial activity against Candida albicans at 25 ug/ml by paper disc method; details: read-out: IZ
Summary of the method: (§4)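 Paper disc method against A. niger and C. albicans, with compounds at 25, 50 and 100 µg/mL. Amphotericin-B as standard.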

Candida albicans [25] = assay: Antimicrobial activity against Candida albicans at 50 ug/ml by paper disc method; details: read-out: IZ; summary of the method: as §4
Candida albicans [26] = assay: Antimicrobial activity against Candida albicans at 100 ug/ml by paper disc method; details: read-out: IZ; summary of the method: as §4
Aspergillus niger [27] = assay: Antimicrobial activity against Aspergillus niger at 25 ug/ml by paper disc method; details: read-out: IZ; summary of the method: as §4
Aspergillus niger [28] = assay: Antimicrobial activity against Aspergillus niger at 50 ug/ml by paper disc method; details: read-out: IZ; summary of the method: as §4
Aspergillus niger [29] = assay: Antimicrobial activity against Aspergillus niger at 100 ug/ml by paper disc method; details: read-out: IZ; summary of the method: as §4

Row | SMILES | IC50 [1] | IC50 [2] | IC50 [3] | IC50 [4] | inhibition [5] | Time (Metaphire posthuma [6]) | Time (Metaphire posthuma [7]) | Time (Metaphire posthuma [8]) | Time (Metaphire posthuma [9]) | Time (Metaphire posthuma [10]) | Time (Metaphire posthuma [11]) | zone of inhibition at 25 µg/mL (Escherichia coli [12]) | zone of inhibition at 50 µg/mL (Escherichia coli [13]) | zone of inhibition at 100 µg/mL (Escherichia coli [14]) | zone of inhibition at 25 µg/mL (Pseudomonas aeruginosa [15]) | zone of inhibition at 50 µg/mL (Pseudomonas aeruginosa [16]) | zone of inhibition at 100 µg/mL (Pseudomonas aeruginosa [17]) | zone of inhibition at 25 µg/mL (Bacillus subtilis [18]) | zone of inhibition at 50 µg/mL (Bacillus subtilis [19]) | zone of inhibition at 100 µg/mL (Bacillus subtilis [20]) | also measured
1 | COc1cccc(-c2nc(NN)n(C)c(=O)c2C#N)c1OC | 54 µg/mL (≈ 179 µM) | 36 µg/mL (≈ 119 µM) | 37 µg/mL (≈ 123 µM) | 44 µg/mL (≈ 146 µM) | 24.6% | 55.23 min | 55.57 min | 51.42 min | 71.45 min | 70.25 min | 67.22 min | 7.38 mm | 7.16 mm | 8.12 mm | 6.15 mm | 8.12 mm | 9.15 mm | 9.9 mm | 12.2 mm | 16.7 mm | zone of inhibition at 25 µg/mL (Staphylococcus aureus [21]): 8.72 mm; zone of inhibition at 50 µg/mL (Staphylococcus aureus [22]): 11.2 mm; zone of inhibition at 100 µg/mL (Staphylococcus aureus [23]): 15.8 mm; zone of inhibition at 25 µg/mL (Candida albicans [24]): 10.1 mm; zone of inhibition at 50 µg/mL (Candida albicans [25]): 11 mm; zone of inhibition at 100 µg/mL (Candida albicans [26]): 17.9 mm; zone of inhibition at 25 µg/mL (Aspergillus niger [27]): 8.38 mm; zone of inhibition at 50 µg/mL (Aspergillus niger [28]): 10.3 mm; zone of inhibition at 100 µg/mL (Aspergillus niger [29]): 16.7 mm
2 | CCOC(=O)c1cnn(-c2nc(-c3ccccc3F)c(C#N)c(=O)n2C)c1N | 87 µg/mL (≈ 228 µM) | 86 µg/mL (≈ 225 µM) | 94 µg/mL (≈ 246 µM) | 69 µg/mL (≈ 180 µM) | 48.9% | 70.67 min | 68.48 min | 48.38 min | 88.45 min | 80.74 min | 60.77 min | 15.1 mm | 22.3 mm | 27.5 mm | 12.7 mm | 16.1 mm | 26.2 mm | 14.8 mm | 19.3 mm | 28 mm | zone of inhibition at 25 µg/mL (Staphylococcus aureus [21]): 15.8 mm; zone of inhibition at 50 µg/mL (Staphylococcus aureus [22]): 20.8 mm; zone of inhibition at 100 µg/mL (Staphylococcus aureus [23]): 26.7 mm; zone of inhibition at 25 µg/mL (Candida albicans [24]): 12 mm; zone of inhibition at 50 µg/mL (Candida albicans [25]): 15.2 mm; zone of inhibition at 100 µg/mL (Candida albicans [26]): 21.2 mm; zone of inhibition at 25 µg/mL (Aspergillus niger [27]): 11.9 mm; zone of inhibition at 50 µg/mL (Aspergillus niger [28]): 14.1 mm; zone of inhibition at 100 µg/mL (Aspergillus niger [29]): 21.2 mm
3 | CCOC(=O)c1cnn(-c2nc(-c3cccs3)c(C#N)c(=O)n2C)c1N | 98 µg/mL (≈ 265 µM) | 109 µg/mL (≈ 294 µM) | 97 µg/mL (≈ 262 µM) | 79 µg/mL (≈ 213 µM) | 44.6% | 42.48 min | 40.12 min | 43.59 min | 47.38 min | 49.67 min | 47.44 min | 12.5 mm | 13.1 mm | 16.1 mm | 9.67 mm | 12.7 mm | 18.8 mm | 12.9 mm | 15.1 mm | 18.7 mm | zone of inhibition at 25 µg/mL (Staphylococcus aureus [21]): 11.8 mm; zone of inhibition at 50 µg/mL (Staphylococcus aureus [22]): 12.2 mm; zone of inhibition at 100 µg/mL (Staphylococcus aureus [23]): 16.5 mm; zone of inhibition at 25 µg/mL (Candida albicans [24]): 9.1 mm; zone of inhibition at 50 µg/mL (Candida albicans [25]): 13.8 mm; zone of inhibition at 100 µg/mL (Candida albicans [26]): 21.5 mm; zone of inhibition at 25 µg/mL (Aspergillus niger [27]): 12.1 mm; zone of inhibition at 50 µg/mL (Aspergillus niger [28]): 15.8 mm; zone of inhibition at 100 µg/mL (Aspergillus niger [29]): 22.1 mm
